Bioassay records from PubChem BioAssay.
Most compounds without a hit are left out; they make up all but 2.3% or so of the library.
sPLA2-III inh = Blocks human group III sPLA2 activity. QFRET BODIPY PC-A2 liposome hydrolysis, fluorescence. hit rate 0.56% among 370,000. inhibition, % at 12.2 µM;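 active means inhibition above mean plus 3 SD of compounds lying within the high and low control bounds, cut at about 19% in these data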
Calb FLC = affects C. albicans growth with fluconazole; hit rate 0.57% among 300,000; AID 1979; C. albicans CaCi-2 + fluconazole, Alamar Blue growth, 48 h; growth inhibition, % (concentration not given with the values);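 active means growth inhibition above about 58% in most replicates, limit read from the data, passing the limit was not always enough; inconclusive means exactly half the replicates above a set limit; inactive means most replicates below a set limit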;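 further: all wells also contain fluconazole at 8 µg/ml as a sub-toxic cotreatment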
ASAP1 inh = inhibitors of human ASAP1 ArfGAP activity. Q9ULH1. ASAP1-stimulated ARF1 GTP hydrolysis, GDP FP detection. inhibition, % at 16.5 µM. hit rate 0.19% among 360,000. AID 624377; in the data active means inhibition above about 25%
Target sequence (Q9ULH1 325-724 limits assumed): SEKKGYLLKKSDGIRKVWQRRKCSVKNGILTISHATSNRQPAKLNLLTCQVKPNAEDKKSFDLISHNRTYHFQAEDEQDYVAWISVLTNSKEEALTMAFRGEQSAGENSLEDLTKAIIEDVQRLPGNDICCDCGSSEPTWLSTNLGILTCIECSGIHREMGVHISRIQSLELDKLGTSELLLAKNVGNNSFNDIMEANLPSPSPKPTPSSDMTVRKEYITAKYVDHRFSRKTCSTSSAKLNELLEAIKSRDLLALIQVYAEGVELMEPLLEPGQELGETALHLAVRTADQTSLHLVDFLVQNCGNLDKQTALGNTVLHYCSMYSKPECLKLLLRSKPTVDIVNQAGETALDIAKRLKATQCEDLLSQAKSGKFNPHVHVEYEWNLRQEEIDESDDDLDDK
SKKanGAS inh = blocks kanamycin growth of S. pyogenes SKKanGAS strain | BacTiter-Glo, 6 h | AID 1662 | hit rate 1.3% among 300,000 | inhibition, % at 7.5 µM;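 active means mean replicate score, as percent of positive control median, at least 50; inconclusive means mean below 50 but one replicate at or above 50; inactive means mean and every replicate below 50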;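 further: strain carries kanamycin resistance gene driven by streptokinase promoter and grows in 40 µg/ml kanamycin; loss of luminescence reflects streptokinase promoter inhibition or plain growth inhibition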
ARFGAP1 inhibitor = rat ARFGAP1 inhibition; Q62848; hit rate 0.26% among 360,000; inhibition, % at 16.5 µM; Arfgap1-stimulated ARF1 GTP hydrolysis, GDP FP detection;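 active means inhibition above a per-plate limit, mean inhibition of low control wells plus 3 SD, cut at about 25% in these data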
Target sequence (Q62848 1-136 limits assumed): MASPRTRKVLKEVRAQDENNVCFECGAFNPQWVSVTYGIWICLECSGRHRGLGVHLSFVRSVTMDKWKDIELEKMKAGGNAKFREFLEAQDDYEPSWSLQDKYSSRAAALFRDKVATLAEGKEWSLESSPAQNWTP
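Replicates: Single well per compound | Assay system: Truncated rat Arfgap1 GAP domain | Control set: No-Arfgap1 wells (100%) versus DMSO full-reaction wells (0%) | Times: Enzyme reaction 120 min at 25 °C after 20 min preincubation | Reagent: Human ARF1(Δ1-17)-GTP substrate | Measured by: Tracer-displacement fluorescence polarization with EDTA stop, 620/688 nm | Measure: Percent inhibition of Arfgap1-stimulated GTP hydrolysis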
sPLA2 confirm = human GIII-sPLA2 inhibition, confirmation. shares compounds with sPLA2-III inh. recombinant hGIII-sPLA2, BODIPY PC-A2 QFRET fluorescence. inhibition, % at 12.2 µM. hit rate 34% among 2,000;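 active means mean inhibition across triplicates above the hit cutoff set in the earlier primary screen, cut at about 19% in these data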
BODIPY interf = optically interferes with 535nm fluorescence in sPLA2 counter-screen; BODIPY FL product fluorescence interference, QFRET; shares compounds with sPLA2-III inh; inhibition, % at 12.2 µM; hit rate 8.5% among 2,000; AID 743282;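 active means average inhibition above the solvent-only control mean plus 3 SD, cut at about 6% in these data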
535nm interf DR = interferes with 535nm fluorescence in dose response counter-screen; shares compounds with sPLA2-III inh; BODIPY FL product fluorescence interference, cell-free; IC50, µM; 240 tested, under 10 active;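 active means IC50 at or below 10 µM; inactive means IC50 above 10 µM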
Each line names hits and unclear results; the compound was inactive in the other large screens (follow-up assays come after a bar, where shown).

O=C(CSc1nnc(-c2ccccn2)n1-c1ccccc1)Nc1ccccc1-c1ccccc1	none (no result: Calb FLC, ASAP1 inh, SKKanGAS inh, ARFGAP1 inhibitor)
CC(c1ccccc1)N(NC(=O)C(O)(c1ccccc1)c1ccccc1)C(=O)c1ccccc1 (stereo unspecified)	sPLA2-III inh 22 | sPLA2 confirm inactive | BODIPY interf inactive
COc1ccc(C(=O)OCCCN(C)C2CN(Cc3cn(Cc4cccc(F)c4)nn3)S(=O)(=O)C2)cc1OC (stereo unspecified)	none (no result: Calb FLC, ASAP1 inh, SKKanGAS inh, ARFGAP1 inhibitor)
CCOC(=O)C(=O)N1CCC(C(=O)NC2CCCc3ccccc32)CC1 (stereo unspecified)	none (no result: Calb FLC, ASAP1 inh, SKKanGAS inh, ARFGAP1 inhibitor)
CC(C)C[C@H]1COc2cccc(F)c2S(=O)(=O)N1Cc1cn(CCC2OCCCO2)nn1	none (no result: Calb FLC, ASAP1 inh, SKKanGAS inh, ARFGAP1 inhibitor)
CCc1nnc(NC(=O)CSc2nccn2-c2ccccc2)s1	none
CCCOc1ccccc1C1NC(=O)NC(C)=C1C(=O)OCCOC (stereo unspecified)	sPLA2-III inh 20.7 (no result: Calb FLC) | sPLA2 confirm inactive | BODIPY interf inactive
CCn1c(-c2cccn(Cc3ccc(Cl)cc3Cl)c2=O)n[nH]c1=S	sPLA2-III inh 21.2 | sPLA2 confirm 32.7 | BODIPY interf inactive | 535nm interf DR inactive
COc1cc(OC)nc(NC(=O)C(C)C)n1	sPLA2-III inh 19.7 | sPLA2 confirm inactive | BODIPY interf inactive
CC1CCCC(C)N1NC(=S)Nc1ccc(OC(F)F)cc1 (stereo unspecified)	sPLA2-III inh 19 | sPLA2 confirm 20 | BODIPY interf inactive
O=C(NCC(c1cccs1)N1CCOCC1)c1cc([N+](=O)[O-])ccc1Cl (stereo unspecified)	sPLA2-III inh 19 | sPLA2 confirm inactive | BODIPY interf inactive
Cc1ccc2[nH]c(-c3cccc(N)c3)cc2c1	sPLA2-III inh 25 | sPLA2 confirm inactive | BODIPY interf inactive
CNC(=S)NNC(=O)Cc1ccc(O)cc1	sPLA2-III inh 25.8 | sPLA2 confirm inactive | BODIPY interf inactive
CC(C)n1c(=O)c2ccccc2n1S(C)(=O)=O	none (no result: Calb FLC, SKKanGAS inh)
C/C(=N\NC(=S)NC(C)C)c1cccc([N+](=O)[O-])c1	sPLA2-III inh 20 | sPLA2 confirm 22 | BODIPY interf inactive
S=C(NCC1CCCO1)Nc1ccc(Cl)cc1Cl (stereo unspecified)	sPLA2-III inh 25 | sPLA2 confirm inactive | BODIPY interf inactive
Nc1nc(N)c2cc(CNc3ccc(Cl)c(Cl)c3)ccc2n1	sPLA2-III inh 23.0 (no result: Calb FLC, SKKanGAS inh) | sPLA2 confirm inactive | BODIPY interf inactive
COC(=O)c1nc(NNC(=O)c2ccccc2)sc1-c1ccccc1	sPLA2-III inh 30 | sPLA2 confirm 30 | BODIPY interf inactive
COc1ccc(/C=C2/Sc3ccc(C(=O)N4CCOCC4)cc3NC2=O)cc1OC	none
CCOC(=O)[C@]12CCCCC/C=C\1N(Cc1ccc(OC)cc1)C(=O)[C@H]2CC(=O)NCc1ccccc1	none (no result: Calb FLC, ASAP1 inh, SKKanGAS inh, ARFGAP1 inhibitor)
N#Cc1ccc(OCC(=O)Nc2ccc(N3CCCC3)cc2)cc1	sPLA2-III inh 21 (no result: Calb FLC, SKKanGAS inh) | sPLA2 confirm inactive | BODIPY interf inactive
O=C(NCc1ccccc1)[C@@H]1CCCN1C(=O)[C@H]1CCCN1C(=O)c1ccc(Cl)cc1	sPLA2-III inh 21 (no result: Calb FLC, SKKanGAS inh) | sPLA2 confirm inactive | BODIPY interf inactive
S=c1[nH]nc(-c2ccco2)n1/N=C/c1cccs1	sPLA2-III inh 20 | sPLA2 confirm 23 | BODIPY interf inactive
O=C(O)c1ccc(N2C(=O)CC(SC(=NCc3ccc4c(c3)OCO4)Nc3ccccc3)C2=O)cc1 (stereo unspecified)	none
COC(=O)C1=C(C)N(C)C(=NCc2ccc(OC)cc2)NC1c1ccc(Cl)cc1 (stereo unspecified)	none (no result: Calb FLC, SKKanGAS inh)
COc1cc(C(=O)NC2CCCCN(C(C)C)C2=O)cc(OC)c1OC (stereo unspecified)	none (no result: Calb FLC, ASAP1 inh, SKKanGAS inh, ARFGAP1 inhibitor)
S=C(NC1CCCC1)NC1CC1	sPLA2-III inh 21, Calb FLC inconclusive | sPLA2 confirm inactive | BODIPY interf inactive
CCC(=O)Nc1ccc2c(c1)C(=O)N(C)[C@@H]1CC[C@@H](CC(=O)OC)O[C@H]1CO2	none (no result: Calb FLC, ASAP1 inh, SKKanGAS inh, ARFGAP1 inhibitor)
CN(Cc1ccccc1)S(=O)(=O)c1ccc(NC(=O)C2CCCO2)cc1 (stereo unspecified)	sPLA2-III inh 23.4 | sPLA2 confirm inactive | BODIPY interf inactive
Cc1c(C(=O)N(C)C)sc2nc(-c3ccccn3)[nH]c(=O)c12	none
CC(CCl)n1c(=O)c2ccccc2n1C(=O)c1ccccc1 (stereo unspecified)	sPLA2-III inh 24.3 (no result: Calb FLC, SKKanGAS inh) | sPLA2 confirm inactive | BODIPY interf inactive
